Measured values as given in ChEMBL document CHEMBL5244249, “Discovery of tofacitinib derivatives as orally active antitumor agents based on the scaffold hybridization strategy” (Eur J Med Chem, 2020).
The source made the active and inactive calls. The rule behind the calls is not given here.

How the values were obtained:
MGC-803 [1] = assay: Cell cycle arrest in human MGC-803 cells assessed as S phase cells at 5 uM incubated for 24 hrs by RNase/PI staining based flow cytometric analysis (reference value: 27.1%); assay type: functional
MGC-803 [2] = assay: Cell cycle arrest in human MGC-803 cells assessed as S phase cells at 10 uM incubated for 24 hrs by RNase/PI staining based flow cytometric analysis (reference value: 27.1%); assay type: functional
[3] = Toxicity in SCID mouse xenografted with human MGC-803 cells assessed as effect on general health at 12.5 to 25 mg/kg, IG administered for 21 days; assay type: organism-based; conditions: in vivo, po, 504 h, dose 12.5-25 mg/kg, time 21 day
Method in brief: (§1)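 SCID mice bearing subcutaneous MGC-803 xenografts (right side) dosed with 12.5 or 25 mg/kg over 21 days, 0.5% CMC-Na vehicle as control; body weight and tumor size monitored periodically; major organs examined histopathologically at end; means ± SD.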

MGC-803 [4] = assay: Induction of apoptosis in human MGC-803 cells assessed as increase in Bax protein expression at 5 to 10 uM incubated for 24 hrs by Western blot analysis; assay type: functional, cell-based; conditions: dose 5-10 µM
Method in brief: (§2)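 After 24 h exposure of MGC-803 cells, Bcl-2, Mcl-1, Bax and cytochrome c release assessed by Western blot with band quantitation; mean ± SD from three independent experiments.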

MGC-803 [5] = assay: Induction of mitochondrial dysfunction in human MGC-803 cells assessed as increase in green fluorescence intensity at 7.5 uM incubated for 24 hrs by JC-1 staining based fluorescence microscopic analysis (reference value: 9.9%); assay type: functional
MGC-803 [6] = assay: Induction of mitochondrial dysfunction in human MGC-803 cells assessed as upregulation of cleaved caspase-7 expression at 5 to 10 uM incubated for 24 hrs by Western blot analysis; assay type: functional, cell-based; conditions: dose 5-10 µM
Method in brief: (§3)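 Western blot of caspase 9, 3, 7, PARP and γH2A.X in MGC-803 lysates after 24 h exposure to 5, 7.5 or 10 μM; band quantitation; mean ± SD from three independent experiments.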

[7] = Toxicity in SCID mouse xenografted with human MGC-803 cells assessed as effect on liver at 12.5 to 25 mg/kg, IG administered for 21 days by H&E staining based histopathological analysis; assay type: organism-based; conditions: in vivo, po, 504 h, dose 12.5-25 mg/kg, time 21 day; method in brief: as §1
MGC-803 [8] = assay: Induction of mitochondrial dysfunction in human MGC-803 cells assessed as upregulation of cleaved caspase-3 expression at 5 to 10 uM incubated for 24 hrs by Western blot analysis; assay type: functional, cell-based; conditions: dose 5-10 µM; method in brief: as §3
BGC-823 = assay: Antiproliferative activity against human BGC-823 cells assessed as inhibition of cell growth incubated for 72 hrs by MTT assay; assay type: functional, cell-based; conditions: BGC-823, 72 h
Method in brief: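 Antiproliferative screen in gastric cancer lines MGC-803, HGC-27 and BGC-823 by MTT assay; IC50 reported as mean ± SD.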

[9] = Activation of MAPK pathway in human MGC-803 cells assessed as change in phosphorylated Erk5 expression at 5 to 10 uM incubated for 24 hrs by Western blot analysis; assay type: cell-based; conditions: dose 5-10 µM
MGC-803 [10] = assay: Induction of apoptosis in human MGC-803 cells assessed as decrease in Bcl-2 protein expression at 5 to 10 uM incubated for 24 hrs by Western blot analysis; assay type: functional, cell-based; conditions: dose 5-10 µM; method in brief: as §2
MGC-803 [11] = assay: Induction of mitochondrial dysfunction in human MGC-803 cells assessed as increase in green fluorescence intensity at 10 uM incubated for 24 hrs by JC-1 staining based fluorescence microscopic analysis (reference value: 9.9%); assay type: functional
MGC-803 [12] = assay: Induction of apoptosis in human MGC-803 cells assessed as cell rounding up at 5 to 10 uM incubated for 24 hrs by Hoechst 33342 staining based fluorescence microscopic analysis; assay type: functional; conditions: dose 5-10 µM
Method in brief: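 MGC-803 cells exposed to 0, 5, 7.5 or 10 μM; cell morphology imaged and nuclear morphology examined by staining. Mean ± SD, three independent experiments.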

MGC-803 [13] = assay: Induction of apoptosis in human MGC-803 cells assessed as late apoptotic cells at 7.5 uM incubated for 48 hrs by Annexin V-FITC/PI staining based flow cytometric analysis (reference value: 0.5 %); assay type: functional
[14] = Activation of MAPK pathway in human MGC-803 cells assessed as increase in phosphorylated p38 expression at 5 to 10 uM incubated for 24 hrs by Western blot analysis; assay type: cell-based; conditions: filed as activator, dose 5-10 µM
MGC-803 [15] = assay: Induction of apoptosis in human MGC-803 cells assessed as viable cells at 7.5 uM incubated for 24 hrs by Annexin V-FITC/PI staining based flow cytometric analysis (reference value: 90.3 %); assay type: functional; conditions: read-out: Activity
MGC-803 [16] = assay: Induction of apoptosis in human MGC-803 cells assessed as late apoptotic cells at 7.5 uM incubated for 24 hrs by Annexin V-FITC/PI staining based flow cytometric analysis (reference value: 3.8 %); assay type: functional
MGC-803 [17] = assay: Induction of mitochondrial dysfunction in human MGC-803 cells assessed as upregulation of cleaved caspase-9 expression at 5 to 10 uM incubated for 24 hrs by Western blot analysis; assay type: functional, cell-based; conditions: dose 5-10 µM; method in brief: as §3
MGC-803 [18] = assay: Induction of apoptosis in human MGC-803 cells assessed as necrotic cells at 10 uM incubated for 48 hrs by Annexin V-FITC/PI staining based flow cytometric analysis (reference value: 0.3 %); assay type: functional
MGC-803 [19] = assay: Induction of mitochondrial dysfunction in human MGC-803 cells assessed as downregulation of procaspase-3 expression at 5 to 10 uM incubated for 24 hrs by Western blot analysis; assay type: functional, cell-based; conditions: dose 5-10 µM; method in brief: as §3
[20] = Activation of MAPK pathway in human MGC-803 cells assessed as change in phosphorylated Erk1/2 expression at 5 to 10 uM incubated for 24 hrs by Western blot analysis; assay type: cell-based; conditions: dose 5-10 µM
MGC-803 [21] = assay: Induction of apoptosis in human MGC-803 cells assessed as total apoptotic cells at 10 uM incubated for 48 hrs by Annexin V-FITC/PI staining based flow cytometric analysis relative to control; assay type: functional
[22] = Activation of MAPK pathway in human MGC-803 cells assessed as change in JNK total expression at 5 to 10 uM incubated for 24 hrs by Western blot analysis; assay type: cell-based; conditions: dose 5-10 µM
MGC-803 [23] = assay: Cell cycle arrest in human MGC-803 cells assessed as G2/M phase cells at 5 uM incubated for 24 hrs by RNase/PI staining based flow cytometric analysis (reference value: 15.11%); assay type: functional
MGC-803 [24] = assay: Induction of apoptosis in human MGC-803 cells assessed as early apoptotic cells at 10 uM incubated for 24 hrs by Annexin V-FITC/PI staining based flow cytometric analysis (reference value: 3.9 %); assay type: functional
MGC-803 [25] = assay: Induction of apoptosis in human MGC-803 cells assessed as viable cells at 7.5 uM incubated for 48 hrs by Annexin V-FITC/PI staining based flow cytometric analysis (reference value: 96.7 %); assay type: functional; conditions: read-out: Activity
MGC-803 [26] = assay: Antitumor activity against human MGC-803 cells xenografted in SCID mouse assessed as decrease in average tumor weight at 25 mg/kg, IG administered for 21 days relative to control; assay type: functional; set-up: scale not given: the % may be the effect or the level left; conditions: time 21 day
Method in brief: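 MGC-803 cells implanted subcutaneously on the right side of SCID mice; dosed at 12.5 or 25 mg/kg in 0.5% CMC-Na (vehicle control) for 21 days. Body weight and tumor size recorded periodically; tumors excised and weighed at end. Means ± SD.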

[27] = Activation of MAPK pathway in human MGC-803 cells assessed as increase in phosphorylated JNK expression at 5 to 10 uM incubated for 24 hrs by Western blot analysis; assay type: cell-based; conditions: filed as activator, dose 5-10 µM

SMILES: Cc1cc(N2CC[C@@H](C)[C@@H](N(C)c3ncnc4[nH]ccc34)C2)n2nc(SCc3ccc(C(F)(F)F)cc3)nc2n1
- Activity (MGC-803 [1]): 30.04%
- Activity (MGC-803 [2]): 28.14%
- Activity [3]: Non-Toxic
- Activity (MGC-803 [4]): Active
- Activity (MGC-803 [5]): 39.1%
- Activity (MGC-803 [6]): Active
- Activity [7]: Non-Toxic
- Activity (MGC-803 [8]): Active
- IC50 (BGC-823): 23.3 µM
- Activity [9]: inactive
- Activity (MGC-803 [10]): Active
- Activity (MGC-803 [11]): 49.1%
- Activity (MGC-803 [12]): Active
- Activity (MGC-803 [13]): 67.5%
- Activity [14]: Active
- viability at 7.5 µM (MGC-803 [15]): 69.2%
- Activity (MGC-803 [16]): 15.8%
- Activity (MGC-803 [17]): Active
- Activity (MGC-803 [18]): 0.9%
- Activity (MGC-803 [19]): Active
- Activity [20]: inactive
- Activity (MGC-803 [21]): 82.1%
- Activity [22]: inactive
- Activity (MGC-803 [23]): 10.78%
- Activity (MGC-803 [24]): 12.7%
- viability at 7.5 µM (MGC-803 [25]): 22.1%
- Activity (MGC-803 [26]): 53%
- Activity [27]: Active
